Screening results (PubChem BioAssay)
Most compounds without a hit are left out; they make up all but 1.5% or so of the library.
APJ ag: agonists of human apelin receptor APJ, primary screen, CHO-K1 cells, PathHunter beta-arrestin, luminescence | P35414 | AID 2520, 2010 | 330,000 compounds, 0.11% hits | activation, % at 20 µM | 0% DMSO wells, 100% apelin;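 active = activation more than six SD over the plate average, tested at 20 µM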
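Assay system: CHO-K1 cells stably expressing ProLink-tagged human APJ and arrestin–beta-gal acceptor. Compound dosing: 20 µM single point, 1% DMSO. Times: 16-18 h seeding, 90 min dark compound exposure, 60 min detection. Detection: beta-gal luminescence. Evaluation: APJ–arrestin association signal. Controls: negative DMSO alone, positive Apelin-13 at 10 nM.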
CCR6 antagonist: CCR6 receptor antagonists, primary screen, cell-based, CHO-K1, luminescence, beta-arrestin, uHTS; CHO-K1 CCR6 PathHunter beta-arrestin, CCL20-stimulated; inhibition, % at 20 µM; 340,000 compounds, 0.49% hits; AID 493098, 2011;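 active = compounds whose inhibition of the agonist-driven luminescence signal at 20 µM reaches about 50%, limit read from the data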;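 note: cells stimulated with CCL20 at 14 nM final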
APJ antag: antagonists of human apelin receptor APJ, primary screen, CHO-K1 cells, beta-arrestin complementation, luminescence | P35414 | inhibition, % at 20 µM | 330,000 compounds, 0.32% hits | AID 2521, 2010;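 active = inhibition above about 40% at 20 µM, limit read from the data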;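 note: cells challenged with 10 nM apelin-13 agonist together with compound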
CXCR6 inh: CXCR6 receptor inhibitors, primary screen, cell-based, beta-arrestin, luminescence, CHO-K1 PathHunter, 1536-well; 360,000 compounds, 0.36% hits; inhibition, % at 20 µM; C-X-C chemokine receptor type 6 (Homo sapiens), O00574; AID 602244, 2012; in the data active = inhibition above about 34%, passing the limit was not always enough;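 note: antagonist mode with CXCL16 agonist at 10 nM final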
Target sequence (O00574 whole entry, looked up): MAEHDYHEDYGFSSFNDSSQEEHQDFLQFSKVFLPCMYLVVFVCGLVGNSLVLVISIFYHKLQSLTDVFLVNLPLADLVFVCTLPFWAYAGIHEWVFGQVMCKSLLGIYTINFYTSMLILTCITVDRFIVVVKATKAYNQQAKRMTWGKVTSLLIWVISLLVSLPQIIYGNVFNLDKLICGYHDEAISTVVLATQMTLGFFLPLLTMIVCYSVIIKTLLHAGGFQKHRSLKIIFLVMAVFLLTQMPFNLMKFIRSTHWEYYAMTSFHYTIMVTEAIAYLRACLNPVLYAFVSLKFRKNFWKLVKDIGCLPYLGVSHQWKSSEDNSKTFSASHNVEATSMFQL
EBI2 block: EBI2 receptor antagonists, beta-arrestin recruitment, primary screen, cell-based, luminescence, 7a,25-OHC stimulation, uHTS | AID 651636, 2012 | 7a,25-OHC stimulated | G-protein coupled receptor 183 (Homo sapiens), P32249 | inhibition, % at 5 µM | 360,000 compounds, 0.81% hits; in the data active = inhibition above about 38%;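 note: enzyme fragment complementation signal reports receptor beta-arrestin coupling in cells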
Target sequence (P32249 whole entry, looked up, the tested form may be a part): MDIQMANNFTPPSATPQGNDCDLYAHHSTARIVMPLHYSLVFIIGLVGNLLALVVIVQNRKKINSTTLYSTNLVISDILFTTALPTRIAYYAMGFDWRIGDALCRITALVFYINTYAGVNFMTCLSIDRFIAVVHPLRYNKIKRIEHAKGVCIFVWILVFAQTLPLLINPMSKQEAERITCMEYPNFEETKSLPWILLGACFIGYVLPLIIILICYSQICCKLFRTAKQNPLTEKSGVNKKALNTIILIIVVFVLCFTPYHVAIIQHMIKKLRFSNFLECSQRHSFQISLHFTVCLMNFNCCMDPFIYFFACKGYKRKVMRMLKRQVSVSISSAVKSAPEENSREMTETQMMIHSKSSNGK
APJ antag conf: APJ antagonists blocking beta-arrestin recruitment, confirmation, cell-based, luminescence, single concentration, uHTS hits; 950 compounds, 66% hits; shares compounds with APJ antag; antagonist mode; inhibition, % at 20 µM; in the data active = inhibition above about 50%
CXCR6 antag conf: CXCR6 receptor antagonists, confirmation, cell-based, single concentration, beta-arrestin, luminescence | CHO-K1 CXCR6 PathHunter beta-arrestin | 700 compounds, 65% hits | shares compounds with CXCR6 inh | AID 602409, 2012 | inhibition, % at 20 µM;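 active = mean inhibition over four retests above 40%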;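 note: receptor stimulated with 10 nM CXCL16 agonist; beta-galactosidase fragment complementation upon beta-arrestin recruitment to receptor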
Numbers stand for hits; – = inactive; · = not tested or not shown.

SMILES | APJ ag | CCR6 antagonist | APJ antag | CXCR6 inh | EBI2 block | APJ antag conf | CXCR6 antag conf
O=c1onc(-c2ccc(Cl)cc2Cl)n1-c1cccnc1 | – | – | – | – | – | · | ·
Cc1ccc(N(C(=O)c2snc(C(N)=O)c2N)C(CC(C)C)C(=O)NC2CCCC2)cc1 (centres undefined) | – | – | – | – | – | · | ·
CCS(=O)(=O)c1ncc(Cl)c(C(=O)Nc2ccc(S(=O)(=O)N3CCC(C)CC3)cc2)n1 | – | 91.6 | 71.2 | 82.9 | 49.3 | 98.0 | 92.8
CCCC(C)(C)C(=O)N1CCC1(C)C(=O)Nc1ccc(OC)c(OC)c1 (centres undefined) | · | · | · | – | – | · | ·
CC(=O)NC(Nc1c(C)n(C)n(-c2ccccc2)c1=O)C(Cl)(Cl)Cl (centres undefined) | – | – | – | – | – | · | ·
CC(=O)OCCCNc1cc(Sc2nc3ccccc3s2)c2nonc2c1[N+](=O)[O-] | – | 103.5 | 76.7 | 93.4 | 62.7 | 101.2 | 103.2
Cc1cc(O)ccc1NC(=S)NC(=O)c1cncc(Br)c1 | – | 70.4 | 43.5 | 51.0 | – | 82.4 | 48.0
CSc1ccccc1OCc1cc(C(=O)NCCCn2nc(C)cc2C)no1 | – | – | – | – | – | · | ·
COCc1cc(=O)[nH]c(Nc2nc3ccc(C)cc3o2)n1 | – | – | 52.3 | 46.0 | – | 53.8 | 47.2
C[n+]1ccc(CC2C(=[N+]([O-])[O-])C=Nc3ncnn32)cc1 (centres undefined) | · | – | · | – | – | · | ·
O=c1cc(CSc2ccc(Cl)cc2)nc(-c2ccccn2)[nH]1 | – | 79.1 | 51.0 | 54.3 | 48.2 | 69.8 | 68.1
O=C(O)c1cccc(NC(=S)NC(=O)c2cncc(Br)c2)c1 | – | – | 42.8 | 58.1 | – | 81.4 | –
Cc1cccc(NC(=S)NNc2ncc(C(F)(F)F)cc2Cl)c1 | – | 90.6 | 53.6 | 52.3 | – | 89.3 | 52.5
CC(C)NS(=O)(=O)c1ccc(NCCCn2ccnc2)c([N+](=O)[O-])c1 | – | – | – | – | – | · | ·
O=C(NNc1ccc([N+](=O)[O-])cc1[N+](=O)[O-])c1ccco1 | – | 57.8 | 50.7 | 43.7 | – | 79.4 | 48.0
Cc1ccc(-n2c(SCCN)nnc2-c2cccc(C)c2)cc1 | – | 59.8 | 41.6 | 44.5 | – | 70.2 | 48.8
COc1ccc(CC(=O)OCC(=O)c2ccc(S(=O)(=O)N3CCCCC3)cc2)cc1 | – | 64.8 | 71.4 | 48.3 | – | 70.2 | –
Cn1c(=O)[nH]c(=O)c2c1nc(Sc1nc3ccccc3s1)n2Cc1ccccc1 | – | 68.1 | 53.7 | 51.6 | – | – | 53.7
O=C(O)c1c(Cl)c(Cl)c(Cl)c(Cl)c1C(=O)OCC1CCCO1 (centres undefined) | · | · | · | – | – | · | ·
CN1CCS/C1=C\C=C1/SC(=S)N(CC(=O)O)C1=O | · | – | · | – | – | · | ·
COc1cc(/C=N/NC(=O)COc2cccc(F)c2)ccc1OS(=O)(=O)c1ccc(C)cc1 | – | – | – | – | – | · | ·
CC(=O)Nc1cccc(C(=O)OCC(=O)c2ccc(S(=O)(=O)N3CCCCC3)cc2)c1 | – | 54.2 | 49.2 | 42.2 | – | 71.3 | –
CC(C)[C@H](NC(=O)c1ccccc1)C(=O)OCC(=O)c1ccc(S(=O)(=O)N2CCCCC2)cc1 | – | 54.2 | 47.1 | 43.6 | – | – | –
COc1cccc(NC(=O)Nc2nnc(COCCO)s2)c1 | · | · | · | – | – | · | ·
Cc1cccc(C)c1-n1nnnc1C(c1cccc2ccccc12)N1CCN(C/C=C/c2ccccc2)CC1 (centres undefined) | · | · | · | – | – | · | ·
SMILES | APJ ag | CCR6 antagonist | APJ antag | CXCR6 inh | EBI2 block | APJ antag conf | CXCR6 antag conf
CCOC(=O)C1CCCN(c2c(C(=O)c3ccccc3)cnc3ccc(OC)cc23)C1 (centres undefined) | – | 83.0 | 58.1 | 70.0 | – | 95.8 | 69.4
S=C(N/N=C/c1ccccc1)N1CCOCC1 | – | 68.4 | 48.1 | 40.7 | – | 72.3 | 75.3
O=C(Nc1nc(-c2ccccn2)cs1)Nc1ccc(F)cc1F | – | 66.7 | 41.5 | 64.9 | – | 65.3 | 79.4
O=C(NCc1ccc(F)cc1F)[C@@H]1CCCN1C(=O)[C@@H]1CCCN1 | · | · | · | – | – | · | ·
CCN1CCCC1CNc1ccc(S(C)(=O)=O)cc1[N+](=O)[O-] (centres undefined) | – | – | – | – | – | · | ·
O=C(NCc1ccc2c(c1)OCO2)C(=O)Nc1cc2c3c(c1)CC(=O)N3CCC2 | – | – | – | – | – | · | ·
COc1cc(/C=C2\CCC(C3CCCC3)C2=O)cc(OC)c1OC (centres undefined) | – | – | – | – | – | · | ·
COc1ccc(NC(=O)/C(Cl)=C(/Cl)S(=O)Cc2ccccc2)cn1 (centres undefined) | – | 90.1 | 86.3 | 80.8 | 78.8 | 100.1 | 88.3
C/C(=N\NC(=O)C(C)Oc1ccc([N+](=O)[O-])cc1)c1ccccn1 (centres undefined) | – | 77.1 | 55.7 | 74.5 | – | 73.1 | 90.3
CN(c1ccccc1)S(=O)(=O)c1ccc(NC(=O)c2nc(S(C)(=O)=O)ncc2Cl)cc1 | – | 97.3 | 60.7 | 93.5 | – | 111.4 | 84.7
CN1CCN(C(=O)/C=C/c2ccc3c(c2)OCO3)CC1 | – | – | – | – | – | · | ·
COc1cc(C2C(C#N)=C(N)Oc3n[nH]c(-c4cccnc4)c32)cc(Br)c1O (centres undefined) | – | 64.6 | 56.3 | 46.4 | – | 75.5 | 51.6
COc1ccc(OC)c(NS(=O)(=O)c2cc3c4c(c2)CCN4C(=O)CC3)c1 | – | – | – | – | – | · | ·
CN(c1ccccc1)S(=O)(=O)c1ccc(NC(=O)c2ccccc2)cc1 | – | – | – | – | – | · | ·
O=C(C#Cc1ccccc1)c1ccco1 | – | 70.2 | 57.7 | 69.4 | – | 74.1 | 82.9
CCn1c(Cl)c(C=O)s/c1=N\S(=O)(=O)c1ccccc1 | – | 104.7 | 96.1 | 89.4 | – | 104.7 | 105.0
N/C(=N\OC(=O)c1ccc(Cl)c(Cl)c1)c1ccccn1 | – | – | – | – | – | · | ·
COc1ccc(C(C)(C)C)cc1NC(=O)CSc1ncn[nH]1 | – | – | – | – | – | · | ·
COc1ccc(C(=O)NC(=S)Nc2nc(C)cc(C)n2)cc1Br | – | – | – | – | – | · | ·
NNc1nc(-c2ccccc2)cc(-c2ccccc2O)n1 | – | 84.7 | 56.9 | 79.1 | – | 143.0 | 84.5
COCCN1C[C@@H](CO)O[C@@H](n2cnc3c(NCCN(C)C)ncnc32)C1 | · | · | · | – | – | · | ·
Cc1cc(NC(=O)CSc2nc3sc4c(c3c(=O)n2C)CCCC4)no1 | – | – | – | – | – | · | ·
